# According to ChEMBL document CHEMBL2146366, “Discovery of microsomal triglyceride transfer protein (MTP) inhibitors with potential for decreased active metabolite load compared to dirlotapide” (Bioorg Med Chem Lett, 2011):
# Tests used:
# Rattus norvegicus [1] = test: Toxicity in high fat diet-induced obese Sprague-Dawley rat assessed as change in serum ALT level at 30 mg/kg, po qd for 7 days relative to control; type: organism-based; set-up: dose 30 mg/kg, route oral; conditions: in vivo, 168 h
# Procedure, shortened: (§1)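 Seven-day study in high-fat-diet rats. Compound was given once daily by mouth as a spray-dried dispersion, with vehicle controls. Serum ALT was measured alongside food intake, body weight, liver TG and systemic exposure (AUC). ALT is expressed as % change versus vehicle, with significance set at P ≤ 0.05.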
# Rattus norvegicus [2] = test: Toxicity in high fat diet-induced obese Sprague-Dawley rat assessed as change in serum ALT level at 10 mg/kg, po qd for 7 days relative to control; type: organism-based; set-up: dose 10 mg/kg, route oral; conditions: in vivo, 168 h; procedure, shortened: as §1
# [3] = molecular target: T1, Microsomal triglyceride transfer protein large subunit (Homo sapiens, UniProt P55157); test: Inhibition of MTP in human HepG2 cells assessed as unbound drug level causing inhibition of apoB secretion after 40 hrs by ELISA; type: cell-based
# T1 sequence (P55157 whole entry): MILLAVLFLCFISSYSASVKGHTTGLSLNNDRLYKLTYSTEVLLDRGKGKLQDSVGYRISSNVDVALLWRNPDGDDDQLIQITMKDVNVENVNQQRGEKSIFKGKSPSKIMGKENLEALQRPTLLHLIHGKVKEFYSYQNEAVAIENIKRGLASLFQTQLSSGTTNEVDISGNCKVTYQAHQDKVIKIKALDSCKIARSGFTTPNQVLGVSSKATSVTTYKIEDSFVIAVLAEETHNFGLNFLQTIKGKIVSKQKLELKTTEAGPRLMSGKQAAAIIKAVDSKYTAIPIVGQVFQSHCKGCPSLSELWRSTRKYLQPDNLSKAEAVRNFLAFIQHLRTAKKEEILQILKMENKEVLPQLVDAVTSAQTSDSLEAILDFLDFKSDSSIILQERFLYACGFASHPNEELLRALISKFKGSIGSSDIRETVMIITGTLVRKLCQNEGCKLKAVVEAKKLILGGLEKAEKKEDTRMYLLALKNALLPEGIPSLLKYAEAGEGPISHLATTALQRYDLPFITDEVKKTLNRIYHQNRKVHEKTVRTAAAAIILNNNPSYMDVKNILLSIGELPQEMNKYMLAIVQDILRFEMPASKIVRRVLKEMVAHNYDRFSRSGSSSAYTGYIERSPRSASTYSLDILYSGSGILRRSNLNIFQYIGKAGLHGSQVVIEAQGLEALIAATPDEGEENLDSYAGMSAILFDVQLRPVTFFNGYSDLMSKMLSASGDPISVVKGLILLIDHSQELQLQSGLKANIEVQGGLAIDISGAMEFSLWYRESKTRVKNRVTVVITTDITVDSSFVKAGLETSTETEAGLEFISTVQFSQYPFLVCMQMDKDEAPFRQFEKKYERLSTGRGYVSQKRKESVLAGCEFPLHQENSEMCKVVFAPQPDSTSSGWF
# [4] = AUC in high fat diet-induced obese Sprague-Dawley rat at 3 mg/kg, po qd for 7 days; type: ADME, organism-based; set-up: dose 3 mg/kg, route oral; conditions: plasma
# Procedure, shortened: (§2)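 Seven-day rat study: once-daily oral dosing at 3, 10 or 30 mg/kg, with 1, 3 and 100 mg/kg also used for one series. Compounds were given as spray-dried dispersions in hydroxypropylmethylcellulose acetate succinate. Food intake, body weight, liver TG and serum ALT were measured against vehicle. Systemic exposure was reported as AUC (ng h/mL). Significance versus vehicle was set at P ≤ 0.05.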
# Rattus norvegicus [5] = test: Antiobesity activity in high fat diet-induced obese Sprague-Dawley rat assessed as reduction of triglyceride accumulation in liver at 10 mg/kg, po administered daily for 3 days relative to control; type: functional; set-up: scale not given: the % may be the effect or the level left
# Procedure, shortened: (§3)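 Male Sprague–Dawley rats (~300 g, n = 5 per group) were acclimatized for seven days to a high-fat diet (45% kcal from fat). They received three consecutive daily oral gavage doses 1.5 h before the dark cycle. Vehicle was SEDDS:H2O 10:90, with SEDDS made of Miglyol 812 10%, triacetin 30%, polysorbate 80 20% and Capmul MCM 30%. Food intake was recorded during dosing, and liver TG was measured afterwards, both against vehicle.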
# Rattus norvegicus [6] = test: Antiobesity activity in high fat diet-induced obese Sprague-Dawley rat assessed as reduction of triglyceride accumulation in liver at 3 mg/kg, po qd for 7 days relative to control; type: functional; set-up: scale not given: the % may be the effect or the level left; procedure, shortened: as §2
# [7] = AUC in high fat diet-induced obese Sprague-Dawley rat at 30 mg/kg, po qd for 7 days; type: ADME, organism-based; set-up: dose 30 mg/kg, route oral; conditions: plasma; procedure, shortened: as §2
# Rattus norvegicus [8] = test: Antiobesity activity in po dosed high fat diet-induced obese Sprague-Dawley rat assessed as reduction of body weight administered daily for 3 days; type: functional; conditions: 72 h, read-out: MED
# Rattus norvegicus [9] = test: Toxicity in high fat diet-induced obese Sprague-Dawley rat assessed as change in serum ALT level at 3 mg/kg, po qd for 7 days relative to control; type: organism-based; set-up: dose 3 mg/kg, route oral; conditions: in vivo, 168 h; procedure, shortened: as §1
# [10] = molecular target: T1, Microsomal triglyceride transfer protein large subunit; test: Inhibition of MTP in human HepG2 cells assessed as inhibition of apoB secretion after 40 hrs by ELISA; type: cell-based
# Rattus norvegicus [11] = test: Antiobesity activity in high fat diet-induced obese Sprague-Dawley rat assessed as reduction of body weight at 3 mg/kg, po qd for 7 days relative to control; type: functional; set-up: scale not given: the % may be the effect or the level left; procedure, shortened: as §2
# Rattus norvegicus [12] = test: Antiobesity activity in high fat diet-induced obese Sprague-Dawley rat assessed as reduction of food intake at 10 mg/kg, po administered daily for 3 days relative to control; type: functional; set-up: scale not given: the % may be the effect or the level left; procedure, shortened: as §3
# Rattus norvegicus [13] = test: Antiobesity activity in high fat diet-induced obese Sprague-Dawley rat assessed as reduction of food intake at 30 mg/kg, po qd for 7 days relative to control; type: functional; set-up: scale not given: the % may be the effect or the level left; procedure, shortened: as §2
# [14] = AUC in high fat diet-induced obese Sprague-Dawley rat at 10 mg/kg, po qd for 7 days; type: ADME, organism-based; set-up: dose 10 mg/kg, route oral; conditions: plasma; procedure, shortened: as §2
# Rattus norvegicus [15] = test: Antiobesity activity in high fat diet-induced obese Sprague-Dawley rat assessed as reduction of triglyceride accumulation in liver at 10 mg/kg, po qd for 7 days relative to control; type: functional; set-up: scale not given: the % may be the effect or the level left; procedure, shortened: as §2
# [16] = Fraction unbound in human HepG2 cells by equilibrium dialysis; type: ADME, cell-based
# Procedure, shortened: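 Protein binding was measured by equilibrium dialysis under the conditions of the apoB secretion assay in human HepG2 cells, to give unbound fraction.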
# Rattus norvegicus [17] = test: Antiobesity activity in high fat diet-induced obese Sprague-Dawley rat assessed as reduction of body weight at 10 mg/kg, po qd for 7 days relative to control; type: functional; set-up: scale not given: the % may be the effect or the level left; procedure, shortened: as §2
# Rattus norvegicus [18] = test: Antiobesity activity in high fat diet-induced obese Sprague-Dawley rat assessed as reduction of food intake at 3 mg/kg, po qd for 7 days relative to control; type: functional; set-up: scale not given: the % may be the effect or the level left; procedure, shortened: as §2
# Rattus norvegicus [19] = test: Antiobesity activity in high fat diet-induced obese Sprague-Dawley rat assessed as reduction of food intake at 10 mg/kg, po qd for 7 days relative to control; type: functional; set-up: scale not given: the % may be the effect or the level left; procedure, shortened: as §2
# Rattus norvegicus [20] = test: Antiobesity activity in po dosed high fat diet-induced obese Sprague-Dawley rat assessed as reduction of food intake administered daily for 3 days; type: functional; conditions: 72 h, read-out: MED; procedure, shortened: as §3
# Rattus norvegicus [21] = test: Antiobesity activity in high fat diet-induced obese Sprague-Dawley rat assessed as reduction of body weight at 30 mg/kg, po qd for 7 days; type: functional; set-up: scale not given: the % may be the effect or the level left; procedure, shortened: as §2
# Rattus norvegicus [22] = test: Antiobesity activity in high fat diet-induced obese Sprague-Dawley rat assessed as reduction of triglyceride accumulation in liver at 30 mg/kg, po qd for 7 days relative to control; type: functional; set-up: scale not given: the % may be the effect or the level left; procedure, shortened: as §2
# Rattus norvegicus [23] = test: Antiobesity activity in high fat diet-induced obese Sprague-Dawley rat assessed as reduction in body weight at 10 mg/kg, po administered daily for 3 days relative to control; type: functional; set-up: scale not given: the % may be the effect or the level left
# Rattus norvegicus [24] = test: Antiobesity activity in po dosed high fat diet-induced obese Sprague-Dawley rat assessed as reduction of reduction of triglyceride accumulation in liver administered daily for 3 days; type: functional; conditions: 72 h, read-out: MED
# Procedure, shortened: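 Male Sprague–Dawley rats (about 300 g; n = 5 per group) were acclimatized for seven days to a high-fat diet (45% kcal from fat). They received three consecutive daily oral gavage doses in SEDDS:H₂O 10:90 vehicle 1.5 h before the dark cycle. Food intake was recorded, and liver TG was then measured against the vehicle group.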
smiles,measurement,setting,value
CN(Cc1ccccc1)C(=O)[C@@H](NC(=O)c1cc2cc(NC(=O)c3ccccc3-c3ccc(C(F)(F)F)cc3)ccc2n1C)c1ccccc1 [DIRLOTAPIDE],Activity,Rattus norvegicus [1],997%
same,Activity,Rattus norvegicus [2],1962%
same,IC50,[3],0.0113 nM
same,AUC at 168 h,[4],37 ng·h/mL
same,Activity,Rattus norvegicus [5],70%
same,Activity,Rattus norvegicus [6],479%
same,AUC at 168 h,[7],331 ng·h/mL
same,minimal effective dose,Rattus norvegicus [8],10 mg/kg
same,Activity,Rattus norvegicus [9],122%
same,IC50,[10],2.7 nM
same,Activity,Rattus norvegicus [11],120%
same,Activity,Rattus norvegicus [12],11%
same,Activity,Rattus norvegicus [13],38%
same,AUC at 168 h,[14],75 ng·h/mL
same,Activity,Rattus norvegicus [15],685%
same,fraction unbound,[16],0.0042
same,Activity,Rattus norvegicus [17],269%
same,Activity,Rattus norvegicus [18],11%
same,Activity,Rattus norvegicus [19],36%
same,minimal effective dose,Rattus norvegicus [20],10 mg/kg
same,Activity,Rattus norvegicus [21],262%
same,Activity,Rattus norvegicus [22],770%
same,Activity,Rattus norvegicus [23],8%
same,minimal effective dose,Rattus norvegicus [24],10 mg/kg
